Screening data deposited in PubChem BioAssay by The Scripps Research Institute Molecular Screening Center.
TCR-CD3 inh: inhibitors of human TCR-CD3 interaction; TAMRA-labeled TCR probe fluorescence, biochemical; inhibition, % at 9.4 µM; 360,000 compounds, 0.37% hits; AID 651800; in the data active = inhibition above about 19%;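 also: recombinant mutant TCR 2C K166C tagged with TAMRA read by polarization; 0% = receptor in buffer alone and 100% = receptor with positive control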
MBD2 DNA inh: blocks human MBD2 binding to methylated DNA; Q9UBB5; TR-FRET, MBD2 binding to methylated oligonucleotide; inhibition, % at 4.4 µM; 370,000 compounds, 0.31% hits; in the data active = inhibition above about 13%
UHRF1 binding: human UHRF1 methylated DNA binding inhibitors; Q96T88; UHRF1 binding to methylated oligo, TR-FRET; inhibition, % at 4.4 µM; 370,000 compounds, 0.75% hits; in the data active = inhibition above about 21%;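 also: UHRF1 SRA domain binding a hemimethylated CpG hairpin DNA probe; 0% = median of test compound wells and 100% = reference inhibitor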
LEDGF integ inh: blocks HIV-1 LEDGF/p75-dependent DNA integration; 370,000 compounds, 0.64% hits; inhibition, % at 3.7 µM; TR-FRET IN-LEDGF/p75 DNA integration, Eu/Cy5; AID 743269;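 active = inhibition above the screen-wide mean plus 3 SD, cut at about 13% in these data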;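 also: signal is the Cy5 over europium emission ratio at 671 and 618 nm; 0% = plate median of compound wells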
ASAP1 GAP inh: inhibitors of human ASAP1 ArfGAP activity; ASAP1-stimulated ARF1 GTP hydrolysis, GDP FP detection; inhibition, % at 16.5 µM; Q9ULH1; AID 624377; 360,000 compounds, 0.19% hits; in the data active = inhibition above about 25%;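 also: 0% = vehicle with enzyme and substrate and 100% = no enzyme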
ARFGAP1 inh: rat ARFGAP1 inhibition; inhibition, % at 16.5 µM; 360,000 compounds, 0.26% hits; Arfgap1-stimulated ARF1 GTP hydrolysis, GDP FP detection;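 active = inhibition above a per-plate limit, mean inhibition of low control wells plus 3 SD, cut at about 25% in these data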;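 also: 0% = DMSO wells with enzyme and 100% = wells lacking Arfgap1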
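Repeats: one replicate per compound; assay system: rat Arfgap1 catalytic domain, aa 1-136; times: enzyme reaction 120 min at 25 °C after 20 min preincubation; detection: FP of antibody-bound GDP Alexa 633 tracer, ex 620/em 688 nm; benchmarks: high control wells lacking Arfgap1, low control full reaction with DMSO; reagent: human ARF1(Δ1-17)-GTP substrate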
IN multimer act: HIV-1 integrase multimerization activation, counter-screen; shares compounds with LEDGF integ inh; activation, % at 7.7 µM; AID 1053131; TR-FRET HIV-1 integrase multimerization, biochemical; 2,000 compounds, 17% hits; in the data active = activation above about 8.9%
TR-FRET interf: counter-screen for LEDGF/p75 integration inhibitors: TR-FRET optical interference | shares compounds with LEDGF integ inh | TR-FRET optical interference counterscreen, HIV-1 IN multimerization | inhibition, % at 7.7 µM | 2,000 tested, under 10 active | AID 1053135;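 active = inhibition above the mean over all tested compounds plus 3 SD, which no compound reached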;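 also: 0% = integrase with antibodies and DMSO and 100% = antibodies without integrase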
IN-LEDGF confirm: confirmation of HIV-1 LEDGF/p75-dependent integration inhibitors; shares compounds with LEDGF integ inh; TR-FRET LEDGF/p75-dependent HIV-1 integration, biochemical; inhibition, % at 3.7 µM; 2,000 compounds, 36% hits; AID 1053136; in the data active = inhibition above about 14%
The depositor's hits bear a star; . = no result given. Compounds with a hit are over-represented: about 2% of the library has one in this group of screens.

SMILES | TCR-CD3 inh | MBD2 DNA inh | UHRF1 binding | LEDGF integ inh | ASAP1 GAP inh | ARFGAP1 inh | IN multimer act | TR-FRET interf | IN-LEDGF confirm
COc1cc(OC)c2c(c1)OCC1CON(C)C21 (centres undefined) | 2 | 1 | 0 | 5 | 3 | -2 | . | . | .
COC(=O)C1C(C(=O)O)C2(Cl)C(Cl)=C(Cl)C1(Cl)C2(Cl)Cl (centres undefined) | 2 | 1 | 1 | 1 | -11 | 3 | . | . | .
C=CCn1c(O)c(C=Nc2ccc(F)cc2)c(=O)[nH]c1=O | 0 | -5 | -2 | -4 | 2 | -6 | . | . | .
COc1cc2c(cc1O)[C@@H]1Cc3ccc(OC)c(O)c3CN1CC2 | 2 | -2 | 6 | 38* | 8 | -2 | 6 | -20 | 44*
COCCCn1c(N)c(C(=O)NCc2ccco2)c2nc3ccccc3nc21 | -9 | 13 | 16 | 33* | 20 | 9 | -4 | 16 | 52*
COc1ccc(CN2C(=O)NC(=O)/C(=C/c3ccoc3)C2=O)cc1 | -8 | 8 | 21* | 10 | -7 | -2 | . | . | .
CC(=O)Nc1ccc(S(=O)(=O)N2Cc3cnnn3-c3ccccc3C2C#N)cc1 (centres undefined) | -3 | 3 | 2 | 0 | -1 | -16 | . | . | .
C=C1[C@H]2CC[C@H]3[C@]4(C)C[C@H](O[C@@H]5OC(CO)[C@@H](OSOOO)[C@H](OS(=O)(=O)O)[C@H]5OC(=O)CC(C)C)C[C@@H](C(=O)O)[C@H]4CC[C@]3(C2)[C@H]1O (some centres undefined) | 4 | -7 | 3 | 14* | 3 | -6 | -2 | 11 | 15*
COC(=O)[C@@]1(O)c2c(oc3cccc(O)c3c2=O)C=C[C@H]1O | . | 3 | -1 | 1 | . | . | . | . | .
Cc1cc(N2CCNC[C@H]2C)ccc1N1CCN[C@@H](C)C1 | 3 | -2 | 0 | 3 | 3 | 4 | . | . | .
O=C(CCc1ccccc1)N1Cc2cc(N3CCOCC3)ccc2-n2nncc2C1 | -2 | 2 | 0 | 1 | -4 | -3 | . | . | .
COc1ccc(-c2ccc3c(c2)CN(c2cccc(Cl)c2)Cc2cnnn2-3)cc1 | 7 | 11 | 25* | 73* | -4 | 1 | -1 | 5 | 14*
COC(=O)C1=C(c2ccc(F)cc2F)C[C@@H]2CC[C@H]1N2C(=O)N1CCC(O)(c2ccc(Cl)cc2)CC1 | -1 | -2 | 1 | 1 | 10 | 0 | . | . | .
O=C(CF)N(O)c1ccc(C=Cc2ccccc2)cc1 | 3 | 4 | 2 | 24* | 2 | -4 | 0 | -1 | -5
CCc1ccccc1N1C(=O)/C(=C/c2ccc(N3CCN(C)CC3)o2)C(=O)NC1=S | -22 | -3 | 6 | 17* | 2 | -4 | 2 | -8 | 14*
Cc1ccc(N2C(=O)NC(=O)/C(=C/c3cnn(-c4ccc(C)cc4)c3)C2=O)cc1 | 2 | -7 | 0 | 1 | -5 | -11 | . | . | .
CCN(CC)c1ccc(/C=C2\C(=O)NC(=O)N(Cc3ccco3)C2=O)cc1 | -78 | 8 | 66* | 71* | 12 | 4 | -1 | 3 | 54*
CN(C)C(=S)SSC(=S)N(C)C | 5 | -3 | -3 | -1 | -8 | 1 | . | . | .
Cn1cc(P(=S)(c2ccccc2)c2ccccc2)c2ccccc21 | . | 2 | 3 | 1 | . | . | . | . | .
COc1ccc(C(SCC(NC(=O)OCc2ccccc2)C(=O)O)c2ccc(OC)cc2)cc1 (centres undefined) | -1 | -3 | 0 | -3 | 7 | -2 | . | . | .
Cc1cccc(N2C(=O)/C(=C/c3ccc(N4CCN(C)CC4)o3)C(=O)NC2=S)c1C | -25 | -5 | 7 | 14* | 5 | 0 | . | . | .
CC(C)n1c(=O)c(C=Nc2ccc(S(N)(=O)=O)cc2)c(O)n(Cc2ccco2)c1=O | -12 | 7 | 8 | 17* | -5 | 13 | 0 | 1 | 5
Cc1cccc(N=Cc2c(O)n(-c3ccccc3C)c(=O)[nH]c2=O)c1 | 0 | 3 | -5 | -2 | 6 | 4 | . | . | .
